Reference: ChEMBL document CHEMBL4138152, “Exploring the tetrahydroisoquinoline thiohydantoin scaffold blockade the androgen receptor as potent anti-prostate cancer agents” (Eur J Med Chem, 2018)
The source made the active and inactive calls. The calls are words filed in the database; no cut-off is given here.

What was measured:
LNCaP = assay: Antiproliferative activity against human LNCAP cells after 3 days by MTT assay; format: functional, cell-based; conditions: 72 h
Outline: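 LNCaP cells kept in RPMI-1640 with 10% FBS, 37 °C, 5% CO2. Seeded at 10,000 cells/well and left 24 h. Serial dilutions of compound or DMSO added, then 3 d incubation. MTT (5 mg/mL) added for 4 h, crystals dissolved in DMSO, absorbance read at 492 nm. Triplicate or more; IC50 reported as mean.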

DU-145 = assay: Antiproliferative activity against human DU145 cells after 3 days by MTT assay; format: functional, cell-based; conditions: DU-145, 72 h
Outline: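 DU145 cells kept in RPMI-1640 with 10% FBS, 37 °C, 5% CO2. Seeded at 7,000 cells/well and left 24 h. Serial dilutions of compound or DMSO added, then 3 d incubation. MTT (5 mg/mL) added for 4 h, formazan dissolved in DMSO, absorbance read at 492 nm. Triplicate or more; IC50 reported as mean.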

[1] = biological target: T1, Androgen receptor (Homo sapiens) (UniProt P10275); conditions: at 10 µM
T1 sequence (whole entry): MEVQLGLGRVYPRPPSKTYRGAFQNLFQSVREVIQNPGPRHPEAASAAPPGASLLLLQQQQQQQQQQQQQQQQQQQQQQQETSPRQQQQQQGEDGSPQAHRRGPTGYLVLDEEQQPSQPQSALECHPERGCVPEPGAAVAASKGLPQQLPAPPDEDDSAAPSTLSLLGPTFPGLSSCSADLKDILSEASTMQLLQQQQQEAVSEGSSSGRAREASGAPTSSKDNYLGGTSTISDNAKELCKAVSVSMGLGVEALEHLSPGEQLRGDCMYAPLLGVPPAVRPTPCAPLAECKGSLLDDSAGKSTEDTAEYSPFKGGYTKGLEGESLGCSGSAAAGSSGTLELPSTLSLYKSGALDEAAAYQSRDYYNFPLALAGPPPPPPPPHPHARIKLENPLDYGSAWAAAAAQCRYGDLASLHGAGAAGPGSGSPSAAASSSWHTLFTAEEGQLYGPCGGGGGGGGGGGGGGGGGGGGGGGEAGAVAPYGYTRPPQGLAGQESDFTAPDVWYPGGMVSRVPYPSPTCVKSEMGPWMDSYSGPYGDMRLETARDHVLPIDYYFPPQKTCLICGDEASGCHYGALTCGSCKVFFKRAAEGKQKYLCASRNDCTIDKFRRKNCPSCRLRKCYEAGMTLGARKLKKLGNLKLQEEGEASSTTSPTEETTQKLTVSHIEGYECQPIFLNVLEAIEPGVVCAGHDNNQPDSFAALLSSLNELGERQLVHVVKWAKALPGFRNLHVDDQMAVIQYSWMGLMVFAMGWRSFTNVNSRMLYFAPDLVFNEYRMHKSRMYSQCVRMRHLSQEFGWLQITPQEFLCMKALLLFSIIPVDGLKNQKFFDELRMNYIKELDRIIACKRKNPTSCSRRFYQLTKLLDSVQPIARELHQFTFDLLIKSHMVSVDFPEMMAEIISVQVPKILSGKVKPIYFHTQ

Androgen receptor = biological target: T2, Androgen receptor (Homo sapiens, UniProt P10275); format: cell-based
T2 sequence (P10275 whole entry): T1 sequence (whole entry)

[2] = AUC (0 to t) in rat administered via gavage by HPLC-MS/MS method; format: ADME, organism-based; conditions: in vivo, po
Outline: (§1)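 Rats 180–220 g, n = 3 per group; compound dissolved in water, single gavage dose of 5.0 mg/kg. Plasma quantified by HPLC-MS/MS. Parameters derived from mean plasma concentration by noncompartmental analysis.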

[3] = Elimination half life in rat administered via gavage by HPLC-MS/MS method; format: ADME, organism-based; conditions: in vivo, po, read-out: beta t1/2 (converted); outline: as §1
[4] = Tmax in rat administered via gavage by HPLC-MS/MS method; format: ADME, organism-based; conditions: in vivo, po; outline: as §1
[5] = Cmax in rat administered via gavage by HPLC-MS/MS method; format: ADME, organism-based; conditions: in vivo, po; outline: as §1
[6] = Clearance in rat administered via gavage by HPLC-MS/MS method; format: ADME, organism-based; conditions: in vivo, po; outline: as §1
[7] = biological target: T1, Androgen receptor (Homo sapiens); conditions: at 10 µM; remark: listed apart in the source

Row | Structure (SMILES) | IC50 (LNCaP) [µM] | IC50 (DU-145) [µM] | inhibition [1] | IC50 (Androgen receptor) [µM] | AUC(0-t) [2] [ng·h/mL] | half-life [3] [h] | Tmax [4] [h] | Cmax [5] [ng/mL] | CL/F [6] [mL/min/kg] | inhibition [7]
1 | CCCCS(=O)(=O)Nc1ccc2c(c1)CN1C(=S)N(c3ccc(C#N)c(C(F)(F)F)c3)C(=O)C1C2 (stereo unspecified) | 3.12 | > 200 | 29.5% | – | – | – | – | – | – | –
2 | CC(=O)Nc1ccc2c(c1)CN1C(=S)N(c3ccc(C#N)c(C(F)(F)F)c3)C(=O)C1C2 (stereo unspecified) | 83.8 | > 200 | 25% | – | – | – | – | – | – | –
3 | CCCOc1ccc2c(c1)CN1C(=S)N(c3ccc(C#N)c(C(F)(F)F)c3)C(=O)C1C2 (stereo unspecified) | 11.6 | 62.3 | 54% | – | – | – | – | – | – | –
4 | CCCC(=O)Nc1ccc2c(c1)CN1C(=S)N(c3ccc(C#N)c(C(F)(F)F)c3)C(=O)C1C2 (stereo unspecified) | 10.8 | > 200 | 45.5% | – | – | – | – | – | – | –
5 | CCC(=O)Nc1ccc2c(c1)CN1C(=S)N(c3ccc(C#N)c(C(F)(F)F)c3)C(=O)C1C2 (stereo unspecified) | 19.5 | > 200 | 4.5% | – | – | – | – | – | – | –
6 | COc1ccc2c(c1)CN1C(=S)N(c3ccc(C#N)c(C(F)(F)F)c3)C(=O)C1C2 (stereo unspecified) | 100 | 60.4 | inactive | – | – | – | – | – | – | –
7 | N#Cc1ccc(N2C(=O)C3Cc4ccc(N)cc4CN3C2=S)cc1C(F)(F)F (stereo unspecified) | 18.9 | 89.7 | 37.8% | – | – | – | – | – | – | –
8 | N#Cc1ccc(N2C(=O)C3Cc4ccc(O)cc4CN3C2=S)cc1C(F)(F)F (stereo unspecified) | 50.7 | > 200 | 85.7% | – | – | – | – | – | – | –
9 | N#Cc1ccc(N2C(=O)C3Cc4cc(N)ccc4CN3C2=S)cc1C(F)(F)F (stereo unspecified) | 73 | > 200 | 14.2% | – | – | – | – | – | – | –
10 | N#Cc1ccc(N2C(=O)C3Cc4cc([N+](=O)[O-])ccc4CN3C2=S)cc1C(F)(F)F (stereo unspecified) | 56.4 | > 200 | inactive | – | – | – | – | – | – | –
11 | CCOC(=O)Nc1cc2c(cc1F)CC1C(=O)N(c3ccc(C#N)c(C(F)(F)F)c3)C(=S)N1C2 (stereo unspecified) | 13.4 | > 200 | 85.1% | 7.39 | 30000 | 24.7 | 4 | 2290 | 2.43 | Active
12 | N#Cc1ccc(N2C(=O)C3Cc4cc(Cl)c(O)c(Cl)c4CN3C2=S)cc1C(F)(F)F (stereo unspecified) | 14 | 17.1 | 36% | – | – | – | – | – | – | –
13 | COc1c(Br)cc2c(c1Br)CN1C(=S)N(c3ccc(C#N)c(C(F)(F)F)c3)C(=O)C1C2 (stereo unspecified) | 19.1 | 33.8 | 4.6% | – | – | – | – | – | – | –
14 | CC(C)(C)C(=O)Nc1ccc2c(c1)CN1C(=S)N(c3ccc(C#N)c(C(F)(F)F)c3)C(=O)C1C2 (stereo unspecified) | 21.2 | 83.2 | inactive | – | – | – | – | – | – | –
15 | N#Cc1ccc(N2C(=O)C3Cc4ccccc4CN3C2=S)cc1F (stereo unspecified) | 70.3 | 37.1 | inactive | – | – | – | – | – | – | –
16 | CS(=O)(=O)Nc1ccc2c(c1)CN1C(=S)N(c3ccc(C#N)c(C(F)(F)F)c3)C(=O)C1C2 (stereo unspecified) | 31.1 | > 200 | 13.6% | – | – | – | – | – | – | –

Row | Structure (SMILES) | IC50 (LNCaP) [µM] | IC50 (DU-145) [µM] | inhibition [1] | IC50 (Androgen receptor) [µM] | AUC(0-t) [2] [ng·h/mL] | half-life [3] [h] | Tmax [4] [h] | Cmax [5] [ng/mL] | CL/F [6] [mL/min/kg] | inhibition [7]
17 | CCOC(=O)Nc1ccc2c(c1)CN1C(=S)N(c3ccc(C#N)c(C(F)(F)F)c3)C(=O)C1C2 (stereo unspecified) | 6.3 | 90.1 | 45.4% | – | 7030 | 34.4 | 2 | 641 | 9.5 | –
18 | N#Cc1ccc(N2C(=O)C3Cc4ccc(OC5CCCCC5)cc4CN3C2=S)cc1C(F)(F)F (stereo unspecified) | 8.5 | 98.1 | 61.6% | – | – | – | – | – | – | –
19 | N#Cc1ccc(N2C(=O)C3Cc4cc(Br)c(O)c(Br)c4CN3C2=S)cc1C(F)(F)F (stereo unspecified) | 11.1 | 11.4 | 6.1% | – | – | – | – | – | – | –
20 | N#Cc1ccc(N2C(=O)C3Cc4ccccc4N3C2=S)cc1C(F)(F)F (stereo unspecified) | 15.3 | – | – | 18.7 | 2860 | 10.4 | 2 | 452 | 26.5 | –
21 | CCOC(=O)CCCOc1ccc2c(c1)CN1C(=S)N(c3ccc(C#N)c(C(F)(F)F)c3)C(=O)C1C2 (stereo unspecified) | 18.8 | 15.4 | 43.9% | – | – | – | – | – | – | –
22 | CC(C)COc1ccc2c(c1)CN1C(=S)N(c3ccc(C#N)c(C(F)(F)F)c3)C(=O)C1C2 (stereo unspecified) | 10.6 | 52.6 | 61.5% | – | – | – | – | – | – | –
23 | N#Cc1ccc(N2C(=O)C3Cc4ccccc4CN3C2=S)cc1C(F)(F)F (stereo unspecified) | 31.1 | > 200 | 89% | – | 3860 | 5.13 | 2 | 387 | 20.5 | –
24 | CCOC(=O)CCCOc1c(Br)cc2c(c1Br)CN1C(=S)N(c3ccc(C#N)c(C(F)(F)F)c3)C(=O)C1C2 (stereo unspecified) | 6.3 | 21.9 | inactive | – | – | – | – | – | – | –
25 | CCOc1ccc2c(c1)CN1C(=S)N(c3ccc(C#N)c(C(F)(F)F)c3)C(=O)C1C2 (stereo unspecified) | 22.6 | 40.9 | 47.1% | – | – | – | – | – | – | –
26 | CC12Cc3ccccc3CN1C(=S)N(c1ccc(C#N)c(C(F)(F)F)c1)C2=O (stereo unspecified) | 65.3 | > 200 | 26.2% | – | – | – | – | – | – | –
27 | CNC(=O)c1cc2c(cc1F)CC1C(=O)N(c3ccc(C#N)c(C(F)(F)F)c3)C(=S)N1C2 (stereo unspecified) | 28.1 | > 200 | 47.1% | – | – | – | – | – | – | –
28 | N#Cc1ccc(N2C(=O)C3Cc4cc(I)c(O)c(I)c4CN3C2=S)cc1C(F)(F)F (stereo unspecified) | 16.3 | 22.1 | 27.3% | – | – | – | – | – | – | –
29 | N#Cc1ccc(N2C(=O)C3Cc4ccc([N+](=O)[O-])cc4CN3C2=S)cc1C(F)(F)F (stereo unspecified) | 43 | > 200 | 59.8% | – | – | – | – | – | – | –
30 | CNC(=O)c1ccc(N2C(=S)N(c3ccc(C#N)c(C(F)(F)F)c3)C(=O)C2(C)C)cc1F [ENZALUTAMIDE] | 12.5 | 46.1 | – | – | – | – | – | – | – | –
31 | CNC(=O)c1cc2c(cc1F)CC1C(=O)N(c3ccc(C#N)c(F)c3)C(=S)N1C2 (stereo unspecified) | 116 | 85.4 | 26.7% | – | – | – | – | – | – | –
32 | CC(C)Oc1ccc2c(c1)CN1C(=S)N(c3ccc(C#N)c(C(F)(F)F)c3)C(=O)C1C2 (stereo unspecified) | 8.6 | 91.6 | 45.4% | – | – | – | – | – | – | –
